Tested on: Fibroblast
Test: Multiplex assay against human fibroblast
Type: toxicity, cell-based
Summary of the method: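 Cells stained live at seeding with Hoechst33342, BioTracker Green Microtubule Cytoskeleton Dye, MitoTracker Red and Annexin V Alexa Fluor 680 were imaged on a CQ1 microscope at 37°C and 5% CO2 after compound addition. Their classification by CellPathfinder machine-learning gating ran from Hoechst high-intensity objects versus normal cells, to healthy, pyknosed or fragmented nuclei among normal cells, to mitotic or apoptotic among pyknosed cells. Tubulin, mitochondrial-mass and membrane-permeability phenotypes are per cents of healthy-nucleus cells.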

[1] = 12 h, 1 µM, compound concentration 1 uM, replicate 1
[2] = 12 h, 1 µM, compound concentration 1 uM, replicate 2
[3] = 12 h, 10 µM, compound concentration 10 uM, replicate 1
[4] = 12 h, 10 µM, compound concentration 10 uM, replicate 2
[5] = 24 h, 1 µM, compound concentration 1 uM, replicate 1
[6] = 24 h, 1 µM, compound concentration 1 uM, replicate 2
[7] = 24 h, 10 µM, compound concentration 10 uM, replicate 1
[8] = 24 h, 10 µM, compound concentration 10 uM, replicate 2
[9] = 48 h, 1 µM, compound concentration 1 uM, replicate 1
[10] = 48 h, 1 µM, compound concentration 1 uM, replicate 2
[11] = 48 h, 10 µM, compound concentration 10 uM, replicate 1
[12] = 48 h, 10 µM, compound concentration 10 uM, replicate 2

COc1ccccc1CN[C@H]1C2CCN(CC2)[C@H]1C(c1ccccc1)c1ccccc1 [CP-96345]
Population Apoptotic (%) [1]: 64% | Population Fragmented Nuclei (%) [1]: 25% | Population Healthy Nuclei (%) [1]: 43% | Population Hoechst High Intensity Objects (%) [1]: 13% | Population Membrane Permeable-Phenotype (%) [1]: 27% | Population Mitochondria Different-Phenotype (%) [1]: 9% | Population Mitotic Cells (%) [1]: 35% | Population Normal (%) [1]: 86% | Population Pyknosed Nuclei (%) [1]: 30% | Population Tubulin-Different-Phenotype (%) [1]: 52% | Total Cell Count [1]: 146 | Population Apoptotic (%) [2]: 66% | Population Fragmented Nuclei (%) [2]: 4% | Population Healthy Nuclei (%) [2]: 92% | Population Hoechst High Intensity Objects (%) [2]: 0% | Population Membrane Permeable-Phenotype (%) [2]: 4% | Population Mitochondria Different-Phenotype (%) [2]: 7% | Population Mitotic Cells (%) [2]: 33% | Population Normal (%) [2]: 100% | Population Pyknosed Nuclei (%) [2]: 3% | Population Tubulin-Different-Phenotype (%) [2]: 8% | Total Cell Count [2]: 90 | Population Apoptotic (%) [3]: 67% | Population Fragmented Nuclei (%) [3]: 29% | Population Healthy Nuclei (%) [3]: 45% | Population Hoechst High Intensity Objects (%) [3]: 13% | Population Membrane Permeable-Phenotype (%) [3]: 6% | Population Mitochondria Different-Phenotype (%) [3]: 44% | Population Mitotic Cells (%) [3]: 32% | Population Normal (%) [3]: 86% | Population Pyknosed Nuclei (%) [3]: 25% | Population Tubulin-Different-Phenotype (%) [3]: 84% | Total Cell Count [3]: 129 | Population Apoptotic (%) [4]: 50% | Population Fragmented Nuclei (%) [4]: 2% | Population Healthy Nuclei (%) [4]: 86% | Population Hoechst High Intensity Objects (%) [4]: 3% | Population Membrane Permeable-Phenotype (%) [4]: 1% | Population Mitochondria Different-Phenotype (%) [4]: 45% | Population Mitotic Cells (%) [4]: 50% | Population Normal (%) [4]: 96% | Population Pyknosed Nuclei (%) [4]: 10% | Population Tubulin-Different-Phenotype (%) [4]: 26% | Total Cell Count [4]: 77 | Population Apoptotic (%) [5]: 63% | Population Fragmented Nuclei (%) [5]: 26% | Population Healthy Nuclei (%) [5]: 49% | Population Hoechst High Intensity Objects (%) [5]: 15% | Population Membrane Permeable-Phenotype (%) [5]: 23% | Population Mitochondria Different-Phenotype (%) [5]: 8% | Population Mitotic Cells (%) [5]: 36% | Population Normal (%) [5]: 84% | Population Pyknosed Nuclei (%) [5]: 24% | Population Tubulin-Different-Phenotype (%) [5]: 41% | Total Cell Count [5]: 161 | Population Apoptotic (%) [6]: 54% | Population Fragmented Nuclei (%) [6]: 4% | Population Healthy Nuclei (%) [6]: 85% | Population Hoechst High Intensity Objects (%) [6]: 2% | Population Membrane Permeable-Phenotype (%) [6]: 1% | Population Mitochondria Different-Phenotype (%) [6]: 4% | Population Mitotic Cells (%) [6]: 45% | Population Normal (%) [6]: 97% | Population Pyknosed Nuclei (%) [6]: 9% | Population Tubulin-Different-Phenotype (%) [6]: 17% | Total Cell Count [6]: 114 | Population Apoptotic (%) [7]: 55% | Population Fragmented Nuclei (%) [7]: 41% | Population Healthy Nuclei (%) [7]: 43% | Population Hoechst High Intensity Objects (%) [7]: 22% | Population Membrane Permeable-Phenotype (%) [7]: 3% | Population Mitochondria Different-Phenotype (%) [7]: 41% | Population Mitotic Cells (%) [7]: 44% | Population Normal (%) [7]: 77% | Population Pyknosed Nuclei (%) [7]: 14% | Population Tubulin-Different-Phenotype (%) [7]: 86% | Total Cell Count [7]: 156 | Population Apoptotic (%) [8]: 40% | Population Fragmented Nuclei (%) [8]: 2% | Population Healthy Nuclei (%) [8]: 81% | Population Hoechst High Intensity Objects (%) [8]: 1% | Population Membrane Permeable-Phenotype (%) [8]: 2% | Population Mitochondria Different-Phenotype (%) [8]: 31% | Population Mitotic Cells (%) [8]: 60% | Population Normal (%) [8]: 98% | Population Pyknosed Nuclei (%) [8]: 16% | Population Tubulin-Different-Phenotype (%) [8]: 14% | Total Cell Count [8]: 92 | Population Apoptotic (%) [9]: 42% | Population Fragmented Nuclei (%) [9]: 30% | Population Healthy Nuclei (%) [9]: 60% | Population Hoechst High Intensity Objects (%) [9]: 14% | Population Membrane Permeable-Phenotype (%) [9]: 20% | Population Mitochondria Different-Phenotype (%) [9]: 3% | Population Mitotic Cells (%) [9]: 57% | Population Normal (%) [9]: 85% | Population Pyknosed Nuclei (%) [9]: 9% | Population Tubulin-Different-Phenotype (%) [9]: 29% | Total Cell Count [9]: 169 | Population Apoptotic (%) [10]: 50% | Population Fragmented Nuclei (%) [10]: 36% | Population Healthy Nuclei (%) [10]: 61% | Population Hoechst High Intensity Objects (%) [10]: 12% | Population Membrane Permeable-Phenotype (%) [10]: 25% | Population Mitochondria Different-Phenotype (%) [10]: 4% | Population Mitotic Cells (%) [10]: 50% | Population Normal (%) [10]: 87% | Population Pyknosed Nuclei (%) [10]: 2% | Population Tubulin-Different-Phenotype (%) [10]: 36% | Total Cell Count [10]: 82 | Population Apoptotic (%) [11]: 83% | Population Fragmented Nuclei (%) [11]: 36% | Population Healthy Nuclei (%) [11]: 58% | Population Hoechst High Intensity Objects (%) [11]: 25% | Population Membrane Permeable-Phenotype (%) [11]: 2% | Population Mitochondria Different-Phenotype (%) [11]: 36% | Population Mitotic Cells (%) [11]: 16% | Population Normal (%) [11]: 75% | Population Tubulin-Different-Phenotype (%) [11]: 61% | Total Cell Count [11]: 172 | Population Apoptotic (%) [12]: 25% | Population Fragmented Nuclei (%) [12]: 30% | Population Healthy Nuclei (%) [12]: 66% | Population Hoechst High Intensity Objects (%) [12]: 11% | Population Membrane Permeable-Phenotype (%) [12]: 24% | Population Mitochondria Different-Phenotype (%) [12]: 7% | Population Mitotic Cells (%) [12]: 75% | Population Normal (%) [12]: 88% | Population Pyknosed Nuclei (%) [12]: 4% | Population Tubulin-Different-Phenotype (%) [12]: 60% | Total Cell Count [12]: 113

— ChEMBL document CHEMBL4689842, “EUbOPEN Chemogenomics Library wave 1” (2021)
